High-throughput results as filed in PubChem BioAssay.
Only some compounds are listed: those with a hit (about 2.5% of all), similar ones and a draw of the others.
Glyco luc inh: N-linked glycosylation inhibition; D54 ERlucT glycosylation luciferase reporter, 24 h; percent of 100 nM tunicamycin response; reporter increase, % at 12.5 µM; 0.23% of 360,000 active;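 active means mean luciferase reporter signal, scaled so untreated is 0 and the glycosylation-blocking control 100, at or above a set limit in every replicate; inconclusive means mean reaches the limit but not every replicate does; inactive means mean below the limit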;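 further: luciferase carries N-glycosylation sites so blocking glycosylation raises the light; 0% = median of neutral control wells and 100% = median of 100 nM tunicamycin wells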
MLL AF4-AF9 inh: inhibitors of human MLL-AF4/AF9 interaction | AlphaScreen, biotin-AF4 peptide binding to FLAG-AF9 | 0.47% of 350,000 active | P42568 | inhibition, % at 10 µM;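 active means every replicate reaching a set inhibition limit, whatever the replicate mean, cut at about 25% in these data; inconclusive means mean inhibition reaches that limit but some replicates miss it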;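 further: 0% = plate neutral control median and 100% = total signal loss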
Target sequence (P42568 whole entry, looked up): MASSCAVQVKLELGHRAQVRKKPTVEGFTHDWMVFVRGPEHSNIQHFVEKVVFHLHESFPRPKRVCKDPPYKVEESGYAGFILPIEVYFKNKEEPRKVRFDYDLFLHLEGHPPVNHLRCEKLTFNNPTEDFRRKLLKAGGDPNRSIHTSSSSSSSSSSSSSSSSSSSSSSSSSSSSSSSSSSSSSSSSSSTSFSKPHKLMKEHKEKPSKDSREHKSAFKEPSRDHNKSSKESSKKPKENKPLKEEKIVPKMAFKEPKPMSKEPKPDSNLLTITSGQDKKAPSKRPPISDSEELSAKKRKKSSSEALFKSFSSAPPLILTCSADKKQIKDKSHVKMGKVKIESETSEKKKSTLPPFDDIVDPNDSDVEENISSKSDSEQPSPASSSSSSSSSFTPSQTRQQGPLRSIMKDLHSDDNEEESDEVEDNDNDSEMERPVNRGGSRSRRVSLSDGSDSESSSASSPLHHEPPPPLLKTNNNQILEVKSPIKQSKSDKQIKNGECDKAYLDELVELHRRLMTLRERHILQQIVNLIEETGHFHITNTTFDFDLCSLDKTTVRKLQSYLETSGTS
HIV Env fusion: inhibitors of HIV Env-mediated cell fusion; HeLa-JRFL Env/CEM21 cell fusion, luciferase; inhibition, % at 12.3 µM; 1.1% of 360,000 active;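 active means mean replicate inhibition score of at least 50 and every replicate individually at or above 50; inconclusive means only one of the two criteria met; inactive means mean below 50 and not all replicates reaching 50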;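 further: 0% = plate neutral controls and 100% = maraviroc near 300 nM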
FN deposition inh: fibronectin deposition inhibition; AH1F fibroblasts, Alexa488-fibronectin deposition fluorescence, overnight; AID 743247; 0.086% of 350,000 active; inhibition, % at 12.6 µM;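 active means mean inhibition across replicates of 30% or more, regardless of how many single replicates reach that level; inconclusive means mean under 30% yet at least half of replicates reach 30%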;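 further: positive control wells lacked labelled fibronectin entirely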
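Measured by – fluorescence 485/525 nm · System – AH1F fibroblast monolayer, labelled fibronectin deposition · Amount – 10000 cells per well · Buffer or medium – serum-reduced DMEM (2% serum) · Doses – single dose, pinned · Also added – fluorescent fibronectin at 24 nM final · Schedule – 1 h cell attachment, overnight exposure to compound and label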
PAX8 inh HTS: inhibitors of PAX8 transcriptional activity in RMG-I cells; inhibition, % at 12.6 µM; RMG-I TPO-luciferase reporter, SteadyGlo, 24 h; AID 652154; 1.2% of 360,000 active;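 active means mean replicate inhibition at least 60% with every replicate also reaching 60%; inconclusive means only one of the two criteria is met; inactive means mean below 60% and not all replicates reaching 60%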;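 further: luciferase light reporting Pax8 driven TPO promoter activity; plate controls were median of neutral control wells for no effect and mitoxantrone controls for full effect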
EWS-Fli inh: blocks EWS/Fli oncoprotein-driven transcription | A673 NR0B1-luciferase reporter, viability-normalised | inhibition, % at 12.6 µM | 0.67% of 350,000 active | AID 651661;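 active means mean inhibition of at least 50% after viability correction, with every replicate also passing that limit; inconclusive means mean reaches 50% but only one of two replicates passes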;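 further: firefly luciferase signal divided by Alamar Blue viability fluorescence both relative to DMSO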
The depositor's hits bear a star; ? = inconclusive; . = no result given; [ ] = dose if it differs, or a comment.

SMILES	Glyco luc inh	MLL AF4-AF9 inh	HIV Env fusion	FN deposition inh	PAX8 inh HTS	EWS-Fli inh
CCCCCCN1C=CC(=C2C(=O)c3ccccc3C2=O)C=C1	-19	1	44	.	67*	79*
N#C/C(=C\c1ccc(N2CCCCC2)o1)C(=O)Nc1cccc(Br)c1	-7	.	-66	-304	-21	.
O=C(O)CC(NC(=O)C1c2ccccc2Oc2ccccc21)c1ccc(OC2CCCC2)cc1 (stereo not drawn)	0	-11	18	5	121*	2
Cc1ccc2sc(N(CCCN(C)C)C(=O)CCS(=O)(=O)c3ccccc3)nc2c1C	-17	1	1	13	81*	.
CCC(=O)N1C[C@H](C)[C@@H](OC)CN(C)C(=O)c2ccc(NC(=O)c3cc(C)on3)cc2OC[C@H]1C	.	.	0[16.7 µM]	-13	-12	7
C[C@H](CO)N1C[C@H](C)[C@@H](CN(C)C)Oc2ccc(NC(=O)CCCN(C)C)cc2C1=O	.	-3	.	-12	-9	2
CN(C)CC/C=C1\c2ccccc2Sc2cc(F)c(Cl)cc21	-8	28*	6	7	-3	15
COc1ccc(COc2cc(-c3cccc(OC)c3)nc3ccc(NC(=O)c4cccnc4)cc23)cc1	-7	-1	10	6	65*	14
COc1ccc(Cl)cc1C1=NOC2(CCC2)C(=O)N1Cc1ccc(NC(C)=O)cc1	3	0	67*	2	5	0
COc1cccc(S(=O)(=O)N(C)C[C@@H]2OCc3ccccc3-c3c(n(C)c4ccccc34)C(=O)N([C@H](C)CO)C[C@@H]2C)c1	.	2	55*[16.7 µM]	-10	75*	8
COc1cc2c(cc1OC)C(c1ccccc1)N(C(=O)CSCC(=O)O)CC2 (stereo not drawn)	2	-1	-5	-12	12	-1
O=C(Nc1ccc(S(=O)(=O)N2CCCC2)cc1)c1ccc(CN2CCOCC2)cc1	-2	.	74*	1	.	.
Cc1[nH]c2ccccc2c1SCC(=O)N1CCCc2ccccc21	-2	10	69*	-8	27	-9
COCC(=O)N1[C@@H]2c3cccc(=O)n3C[C@@H]2[C@@H](CO)[C@@H]1C(=O)NCc1ccccc1Cl	.	-3	.	.	-21	.
CCOC(=O)C1(CCOc2ccccc2)CCN(Cc2cccc3nonc23)CC1	-5	26*	3	11	2	0
COc1ccc(CCNC(=O)Nc2ccc3c(c2)c(=O)n(C)n3Cc2ccc(F)cc2)cc1OC	-1	0	12	-7	5	-3
COc1ccc(N2CCN(C(=O)Cc3nn(C)c(=O)c4ccccc34)CC2)cc1	0	.	61*	.	.	.
CCCCCCCCSc1nnc(/N=C/N(C)C)s1	1	-1	5	2	16	12
CO[C@H]1CN(C)C(=O)c2cc(NC(=O)CC(F)(F)F)ccc2OC[C@H](C)N(C(=O)c2ccccc2F)C[C@@H]1C	.	0	.	4	.	-1
Cc1occc1-c1n[nH]c(=S)n1-c1ccccc1	1	-1	-5	-2	16	14
CC1=C([N+](=O)[O-])C(c2cccc(Br)c2)C2=C(N1)c1ccccc1C2=O (stereo not drawn)	11	.	138*	-10	85*	.
COc1ccc(CCNc2ccc(N3C(=O)CC(C)C3=O)cc2[N+](=O)[O-])cc1 (stereo not drawn)	1	-7	-3	-6	-1	-3
COc1ccc(N2C(=O)CN=C2Nc2nc(C)cc(C)n2)cc1	1	.	-10	1	76*	.
COc1ccc(C(CCN2CCCCC2)c2c(OC)cc(OC)c3c(-c4ccccc4)cc(=O)oc23)cc1 (stereo not drawn)	-7	19	-19	9	13	7
O=c1[nH]c(SCCOc2ccccc2)nc2ccccc12	-2	.	-128	.	.	.
COc1ccc(S(=O)(=O)N(C)C[C@H]2OCCCC[C@@H](C)Oc3ccc(NS(=O)(=O)c4c(C)noc4C)cc3C(=O)N([C@H](C)CO)C[C@H]2C)cc1	.	0	14[16.7 µM]	-4	77*	6
COc1ccc2c(c1)OC[C@H]1[C@H]2N2C(=O)c3ccccc3NC(=O)[C@@]2(C)[C@H]1c1ccccc1	5	-1	-53	8	15	18
